Series [1] deals with T1, Fatty-acid amide hydrolase 1 (Homo sapiens) (UniProt O00519).
T1 sequence (whole entry): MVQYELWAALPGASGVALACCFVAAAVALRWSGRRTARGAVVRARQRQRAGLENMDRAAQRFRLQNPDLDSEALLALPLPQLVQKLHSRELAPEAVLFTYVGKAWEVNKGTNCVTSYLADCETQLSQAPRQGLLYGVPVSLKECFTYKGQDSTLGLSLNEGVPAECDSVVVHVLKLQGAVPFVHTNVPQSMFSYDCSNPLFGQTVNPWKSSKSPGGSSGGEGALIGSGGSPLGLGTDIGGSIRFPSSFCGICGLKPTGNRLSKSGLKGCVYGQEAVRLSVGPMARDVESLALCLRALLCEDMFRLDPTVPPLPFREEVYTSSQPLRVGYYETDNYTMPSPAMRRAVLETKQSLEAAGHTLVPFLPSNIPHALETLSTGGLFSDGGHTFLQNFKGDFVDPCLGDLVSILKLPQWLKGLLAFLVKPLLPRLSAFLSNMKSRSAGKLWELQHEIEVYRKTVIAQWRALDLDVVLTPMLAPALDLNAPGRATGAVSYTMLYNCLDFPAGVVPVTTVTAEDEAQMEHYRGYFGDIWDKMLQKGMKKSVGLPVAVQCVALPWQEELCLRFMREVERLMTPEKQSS
The series is described as follows: Activity of human recombinant FAAH assessed as compound hydrolysis at 10^-5 M after 90 mins by HPLC/MS analysis in presence of URB-597. The gist of the method: (§1)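 Recombinant human FAAH (90 μg/tube), made in-house, incubated with compound in TE buffer (10 mM Tris-HCl, 1 mM EDTA, 0.1% w/v BSA, pH 7.4) at 37 °C for 90 min, with or without preincubation with FAAH inhibitor at 5.10^-5 M. Proteins precipitated by centrifugation and supernatant concentrated. Parent [M+H]+ quantified by HPLC/MS as AUC ratio to internal standard, normalized to boiled-enzyme blank. Three independent experiments in duplicate.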

Series [2] has as its target T1, Fatty-acid amide hydrolase 1 (Homo sapiens). The series is described as follows: Activity of human recombinant FAAH assessed as compound hydrolysis at 10^-5 M after 90 mins by HPLC/MS analysis. The essentials:
as §1

Series [3] concerns the target T2, Fatty-acid amide hydrolase 1 (Mus musculus) (UniProt O08914).
T2 sequence (whole entry): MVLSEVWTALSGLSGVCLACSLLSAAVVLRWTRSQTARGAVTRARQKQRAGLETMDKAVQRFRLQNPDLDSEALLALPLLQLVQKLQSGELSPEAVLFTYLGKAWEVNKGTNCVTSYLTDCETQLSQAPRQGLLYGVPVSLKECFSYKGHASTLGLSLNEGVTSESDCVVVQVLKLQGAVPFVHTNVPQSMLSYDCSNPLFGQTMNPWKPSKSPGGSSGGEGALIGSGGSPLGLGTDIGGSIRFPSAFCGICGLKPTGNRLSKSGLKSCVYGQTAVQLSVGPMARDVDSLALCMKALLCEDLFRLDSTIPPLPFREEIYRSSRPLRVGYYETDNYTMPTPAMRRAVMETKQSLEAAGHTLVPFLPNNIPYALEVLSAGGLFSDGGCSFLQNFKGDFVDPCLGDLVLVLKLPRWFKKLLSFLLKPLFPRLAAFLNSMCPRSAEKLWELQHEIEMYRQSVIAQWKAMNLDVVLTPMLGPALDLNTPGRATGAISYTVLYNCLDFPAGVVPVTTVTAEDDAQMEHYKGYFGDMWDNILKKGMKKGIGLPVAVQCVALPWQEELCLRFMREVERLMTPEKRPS
The series is described as follows: Activity of mouse liver homogenate FAAH assessed as compound hydrolysis at 10^-5 M after 90 mins by HPLC/MS analysis. The series is classed as tissue-based. The gist of the method:
(§2)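 Mouse liver homogenate (800g supernatant from Tris pH 7.4; 22.5 μg/tube) incubated with compound in TE buffer (10 mM Tris-HCl, 1 mM EDTA, 0.1% BSA, pH 7.4), 37 °C, 90 min, with or without preincubation with FAAH inhibitor (5.10^-5 M). Parent and ring-opened product measured by HPLC/MS as AUC ratio to internal standard, normalized to heat-inactivated homogenate. Three independent experiments in duplicate.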

The target of series [4] is T2, Fatty-acid amide hydrolase 1 (Mus musculus). The series is described as follows: Activity of mouse liver homogenate FAAH assessed as compound hydrolysis at 10^-5 M after 90 mins by HPLC/MS analysis in presence of PF-750. The class given is tissue-based. The essentials: as §2
The target of series [5] is T1, Fatty-acid amide hydrolase 1 (Homo sapiens). The series is described as follows: Activity of human recombinant FAAH assessed as compound hydrolysis at 10^-5 M after 90 mins by HPLC/MS analysis in presence of PF-750. The essentials: as §1
Series [6] concerns the target T2, Fatty-acid amide hydrolase 1 (Mus musculus). The series is described as follows: Activity of mouse liver homogenate FAAH assessed as compound hydrolysis at 10^-5 M after 90 mins by HPLC/MS analysis in presence of URB-597. The series is classed as tissue-based. The essentials: as §2
Series [7] addresses T3, Fatty-acid amide hydrolase 1 (Homo sapiens, UniProt O00519).
T3 sequence (O00519 whole entry): T1 sequence (whole entry)
The series is described as follows: Reversible inhibition of human recombinant FAAH assessed as hydrolysis of [3H]-AEA after 10 mins by liquid scintillation counting. The gist of the method:
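In-house recombinant human FAAH (6 μg) in 10 mM Tris-HCl, 1 mM EDTA, 0.1% (w/v) BSA, pH 7.4. Compound in DMSO, or DMSO alone, with [3H]-AEA (2 μM final, 50,000 dpm) for 10 min at 37 °C. Stopped on ice with chloroform/methanol (1:1). Aqueous phase counted for [3H]-ethanolamine; buffer-only blank subtracted. IC50 from three independent experiments in duplicate.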

A short description of series [8]: Metabolic stability of the compound in mouse liver homogenate assessed as compound hydrolysis at 10^-5 M after 90 mins by HPLC/MS analysis. The class given is ADME, tissue-based. The settings on record: read-out: Drug metabolism. The essentials: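 Mouse liver homogenised in Tris buffer pH 7.4 and spun at 800g for 15 min; supernatant used (22.5 μg/tube). Compound incubated in TE buffer (10 mM Tris-HCl, 1 mM EDTA, 0.1% BSA, pH 7.4) for 90 min at 37 °C. Proteins removed and supernatant concentrated. HPLC/MS followed the parent [M+H]+ AUC against an internal standard, normalised to boiled homogenate. Mean ± SEM, 3 experiments in duplicate.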

The target in series [9] is T3, Fatty-acid amide hydrolase 1. The series is described as follows: Irreversible inhibition of human recombinant FAAH assessed as hydrolysis of [3H]-AEA after 10 mins by liquid scintillation counting.

Here are results for 5 compounds from ChEMBL document CHEMBL2150943, “SAR and LC/MS studies of β-lactamic inhibitors of human fatty acid amide hydrolase (hFAAH): evidence of a nonhydrolytic process” (J Med Chem, 2011).

Each structure is given as a SMILES string. “And” between values parts separate entries of the source, which are not always exact repeats. Equal values may be shown once. The source made the active and inactive calls. The rule behind the calls is not given here.

Turning to `CCCCC/C=C\C/C=C\C/C=C\C/C=C\CCCC(=O)NCCO`, the result in [1], in series [4], in series [5] and in series [6] was inactive. Besides, the result in [2] and in series [3] was Active.
Turning to `C=CCCCN1C[C@@H]([C@@H](C)OC(=O)CCCc2ccccc2)C1=O`, the IC50 in series [7] (read-out: IC50) is 82.8 µM; in series [7] (read-out: pIC50 (converted)), 83.2 µM.
With `C=CCCC(=O)N1C[C@@H]([C@@H](C)OC(=O)CCCc2ccccc2)C1=O`, the pIC50 in series [7] was 8.27. In [8], the metabolised at 1.5 h, 10 µM is more than 80%.
As for `C=CCCC(=O)N1CC([C@@H](C)OCCCCc2ccccc2)C1`, the IC50 was 2.9 µM in series [7] (read-out: IC50) and 2.88 µM in [7] (read-out: pIC50 (converted)).
`C=CCCC(=O)N1C[C@@H]([C@@H](C)OCCCCc2ccccc2)C1=O`: the result in series [1], in series [2], in [5] and in [6] was inactive. Also, in series [4], the result was Active. Further, the IC50 in [9] is 0.008 µM and 0.00813 µM. For the same compound, in series [8], the metabolised at 1.5 h, 10 µM was more than 80%.
